In ChEMBL document CHEMBL1147812 (J Med Chem, 2006):

Biological target: Neuronal acetylcholine receptor; alpha4/beta2 (Rattus norvegicus, UniProt P09483+P12390)
Experiment: Inhibition of [3H]cytisine binding to alpha4beta2 nACHR in Wistar rat cerebral cortical membrane
In short: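 Male Wistar rat (150-250 g) cerebral cortex homogenized at 0-4 °C in 50 mM Tris HCl pH 7.4 with 120 mM NaCl, 5 mM KCl, 1 mM MgCl₂, 2.5 mM CaCl₂, then washed twice by centrifugation at 27 000g. Membranes incubated with test drug and 1 nM ³H-cytisine (final) for 90 min at 2 °C. Nonspecific binding defined with 100 µM (-)-nicotine. Bound label collected on GF/C filters and counted by liquid scintillation.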

Sequence of Neuronal acetylcholine receptor; alpha4/beta2 (P09483 whole entry): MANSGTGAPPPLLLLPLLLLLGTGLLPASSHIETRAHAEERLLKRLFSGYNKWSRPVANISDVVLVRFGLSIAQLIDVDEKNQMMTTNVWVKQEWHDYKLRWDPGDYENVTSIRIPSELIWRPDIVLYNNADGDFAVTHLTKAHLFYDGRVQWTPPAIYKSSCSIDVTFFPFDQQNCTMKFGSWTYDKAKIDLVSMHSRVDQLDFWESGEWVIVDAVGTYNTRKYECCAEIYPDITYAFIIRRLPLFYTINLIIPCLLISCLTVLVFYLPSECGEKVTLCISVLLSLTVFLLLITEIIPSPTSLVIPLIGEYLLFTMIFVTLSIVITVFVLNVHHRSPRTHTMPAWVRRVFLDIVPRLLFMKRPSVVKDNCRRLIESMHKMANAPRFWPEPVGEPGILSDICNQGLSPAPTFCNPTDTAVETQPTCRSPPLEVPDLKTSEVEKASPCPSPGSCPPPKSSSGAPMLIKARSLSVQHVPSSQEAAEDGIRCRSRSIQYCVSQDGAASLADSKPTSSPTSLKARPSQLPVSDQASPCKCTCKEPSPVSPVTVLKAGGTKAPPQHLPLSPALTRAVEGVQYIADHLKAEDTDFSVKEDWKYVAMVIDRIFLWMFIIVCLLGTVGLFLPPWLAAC
Sequence of Neuronal acetylcholine receptor; alpha4/beta2 (P12390 whole entry): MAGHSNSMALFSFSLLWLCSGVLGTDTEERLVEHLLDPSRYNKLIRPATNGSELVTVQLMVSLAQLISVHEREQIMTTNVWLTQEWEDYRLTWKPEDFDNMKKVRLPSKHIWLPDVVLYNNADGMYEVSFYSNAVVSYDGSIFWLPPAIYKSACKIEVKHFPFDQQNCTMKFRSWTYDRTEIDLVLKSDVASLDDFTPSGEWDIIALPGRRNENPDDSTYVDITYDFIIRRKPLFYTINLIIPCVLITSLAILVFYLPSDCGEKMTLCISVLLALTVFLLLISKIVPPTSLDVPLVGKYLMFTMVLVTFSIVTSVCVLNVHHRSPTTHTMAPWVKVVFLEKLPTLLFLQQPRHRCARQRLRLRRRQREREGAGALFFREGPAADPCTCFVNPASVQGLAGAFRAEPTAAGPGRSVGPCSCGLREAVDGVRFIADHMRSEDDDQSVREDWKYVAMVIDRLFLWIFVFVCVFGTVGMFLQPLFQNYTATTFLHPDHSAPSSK

SMILES | IC50
c1ncc(N2CCCNCC2)cc1C1CC1 | 5.8 nM
Brc1cncc(N2CCCNCCC2)c1 | 2.8 nM
Brc1ccc(N2CCNCC2)cn1 | 180 nM
Clc1cncc(OC2CCCNC2)c1 (racemic) | 240 nM
C/C=C\Oc1cncc(N2CCCNCC2)c1 | 1.3 nM
C/C=C\Oc1cncc(N2C3CCNCC2CC3)c1 (racemic) | 3.1 nM
c1cncc(N2CCCNCCC2)c1 | 0.9 nM
Oc1cc(N2CCCNCC2)cnc1I | 22 nM
C=COc1cncc(N2CCNCC2)c1 | 190 nM
COc1cncc(N2C3CCNCC2CC3)c1 (racemic) | 10 nM
COc1cncc(N2CCNCC2)c1 | 500 nM
C#Cc1cncc(N2CCNCC2)c1 | 110 nM
Brc1ccc(N2CCCNCCC2)cn1 | 0.45 nM
Cc1ncc(N2CCNCC2)cc1Cl | 520 nM
C=COc1cc(N2CCCNCC2)cnc1Br | 0.64 nM
C=COc1cc(N2CCCNCCC2)cnc1Br | 0.38 nM
Clc1ncc(N2CCCNCC2)cc1Br | 1.4 nM
C/C=C\Oc1cncc(N2CCC3CCC(C2)N3)c1 (racemic) | 1.9 nM
Clc1cc(N2CCCNCC2)cnc1Br | 1.4 nM
Clc1cncc(N2CCCNCCC2)c1 | 2 nM
CCOc1cncc(N2CCC3CCC(C2)N3)c1 (racemic) | 6.5 nM
Clc1ncc(N2CCNCC2)cc1Br | 230 nM
